For assay [1], the system named is Canis familiaris. Briefly: Effective dose administered intravenously to elicit Antiarrhythmic efficacy in anesthetized dogs was reported; Number of animals effective at that dose is 1. It counts as functional, Canis lupus familiaris, Heart. In a few lines:
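Dogs are anesthetized and the chest reopened. Stimulating and recording electrodes go on the myocardium. Reproducible PES-induced sustained VT or VF is confirmed first; SVT is ended by burst pacing and VF by DC countershock. Compound is given iv in 0.9% saline and inducibility retested. A dose counts as effective when SVT/VF cannot be reinduced in two of three animals.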

The species entered for assay [2] is Canis familiaris. Briefly: In vitro electrophysiological evaluation in canine cardiac ventricular muscle reported as maximum % change for functional refractory period (FRP) at 0.1-100 uM concentration range; concentration at which it occurred is 100. More on the design: species or system Canis lupus familiaris, Muscle tissue.
Assay [3] is filed under the species Canis familiaris. Briefly: In vitro electrophysiological evaluation in canine cardiac ventricular muscle reported as % change for the functional refractory period (FRP) at 10 uM at concentration range of 0.1-100 uM. More on the design: species or system Canis lupus familiaris, Muscle tissue. In a few lines: (§1)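 Canine right ventricle and papillary muscle strips in oxygenated Tyrode's solution, fitted with stimulating and recording electrodes. The extra-stimulus conduction-interval method was adapted for in vitro use. FRP and CT were read from a conduction-interval curve before and after various compound concentrations, and expressed as percent change from control. Compounds were taken from 10 mM deionized-water stock into Tyrode's. Each strip was used once as its own control.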

Assay [4] is filed under the species Canis familiaris. The assay is described as follows: In vitro electrophysiological evaluation in canine cardiac ventricular muscle reported as % change for conduction time(CT) at 10 uM at 0.1-100 uM concentration range; Minimal (<10% decrease or increase in […]). It counts as functional, Canis lupus familiaris, Muscle tissue. In a few lines: (§2)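 Canine right ventricular/papillary muscle strips in oxygenated Tyrode's, extracellular extra-stimulus conduction-interval method. FRP and CT are read from conduction-interval curves before and during rising concentrations. Compound is a 10 mM aqueous stock diluted into Tyrode's. Each strip is used once as its own control. Readouts are percent change from control at 10 μM, plus the maximum change with its concentration.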

Assay [5] is filed under the species Canis familiaris. Briefly: (§3) In vitro electrophysiological evaluation in canine cardiac occurred is 100. The format is functional. The following applies: Canis lupus familiaris; Heart.
For assay [6], the species on record is Canis familiaris. Briefly: In vitro electrophysiological evaluation in canine cardiac ventricular muscle reported as maximum % change for conduction time(CT) at 0.1-100 uM concentration range; Minimal (<10% decrease or increase in […]). It counts as functional, Canis lupus familiaris, Muscle tissue. In outline:
as §2

For assay [7], the species on record is Canis familiaris. The assay is described as follows: In vitro electrophysiological evaluation in canine cardiac Purkinje fibres reported as percent change Vmax at 10 uM at concentration range of 0.1-100 uM; Minimal (<10% decrease or increase in Vmax). The format is functional, organism-based. The following applies: Canis lupus familiaris, Purkinje fiber. In outline: (§4)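 Canine cardiac Purkinje fibres, intracellular microelectrode recording, paced at a basic cycle length of 1 s. APD95 and Vmax read simultaneously. Compound: 10 mM stock in deionized water, diluted into Tyrode's solution, tested over the stated concentration range. Each fibre used once as its own control. Result is % change from control, given at 10 µM or as the maximum with its concentration. M = <10% decrease or an increase in Vmax.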

Assay [8] is filed under the species Canis familiaris. Briefly: In vitro electrophysiological evaluation in canine cardiac Purkinje fibres reported as percent change Vmax at 10 uM at concentration range of 1-30 uM; Minimal (<10% decrease or increase in Vmax). The format is functional. The following applies: Canis lupus familiaris, Purkinje fiber.
The species named for assay [9] is Canis familiaris. Described as §3. The following applies: Canis lupus familiaris; Heart. It counts as functional. This is another data set of the same source.
For assay [10], the species on record is Canis familiaris. The assay is described as §3. It counts as functional. The following applies: Canis lupus familiaris; Heart. This is another data set of the same source.
For assay [11], the species on record is Canis familiaris. The assay is described as follows: In vitro electrophysiological evaluation in canine cardiac Purkinje fibres reported as percent change Vmax at 10 uM at concentration range of 5-100 uM; Minimal (<10% decrease or increase in Vmax). The following applies: Canis lupus familiaris, Purkinje fiber. The format is functional.
For assay [12], the species on record is Canis familiaris. The assay is described as follows: In vitro electrophysiological evaluation in canine cardiac Purkinje fibres reported as maximum percent change Vmax concentration range of 0.1-100 uM; Minimal (<10% decrease or increase in Vmax). It counts as functional. The following applies: Canis lupus familiaris; Purkinje fiber. In a few lines:
as §4

The species named for assay [13] is Canis familiaris. The assay is described as follows: (§5) In vitro electrophysiological activity in canine cardiac occurred is 100. The format is functional, Canis lupus familiaris, Heart.
For assay [14], the species on record is Canis familiaris. The assay is described as §5. The format is functional, Canis lupus familiaris, Heart. The source holds these as a separate data set.
Assay [15] is filed under the species Canis familiaris. Briefly: In vitro electrophysiological evaluation in canine cardiac Purkinje fibres reported as % change for action potential duration at 10 uM at 1-30 uM concentration range. It counts as functional, Canis lupus familiaris, Purkinje fiber. In outline: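 Canine cardiac Purkinje fibers, intracellular recording, paced at a basic cycle length of 1 s. APD95 and Vmax are recorded together across cumulative concentrations. Compound is a 10 mM aqueous stock diluted into Tyrode's solution. Each fiber is used once as its own control. Readouts are percent change from control at 10 μM, and the maximum change with the concentration where it occurred.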

The species entered for assay [16] is Canis familiaris. Briefly: In vitro electrophysiological evaluation in canine cardiac Purkinje fibres reported as % change for action potential duration at a concentration of 10 uM. The format is functional, Canis lupus familiaris, Purkinje fiber. In a few lines:
as §4

For assay [17], the species on record is Canis familiaris. Described as §5. It counts as functional, Canis lupus familiaris, Heart. This is another data set of the same source.
The species entered for assay [18] is Canis familiaris. Described as §5. It counts as functional, Canis lupus familiaris, Heart. The source holds these as a separate data set.
Assay [19] is filed under the species Canis familiaris. Briefly: In vitro electrophysiological evaluation in canine cardiac ventricular muscle reported as maximum % change for functional refractory period (FRP) at 0.1-100 uM concentration range. More on the design: species or system Canis lupus familiaris, Muscle tissue.
The species entered for assay [20] is Canis familiaris. The assay is described as follows: In vitro electrophysiological evaluation in canine cardiac ventricular muscle reported as % change for the functional refractory period (FRP) concentration range of 0.1-100 uM. More on the design: species or system Canis lupus familiaris, Muscle tissue. In outline: as §1
The species entered for assay [21] is Canis familiaris. Briefly: In vitro electrophysiological evaluation in canine cardiac Purkinje fibres reported as percent change Vmax concentration range of 0.1-100 uM. The following applies: Canis lupus familiaris; Purkinje fiber. The format is functional. In outline: as §4
For assay [22], the species on record is Canis familiaris. Briefly: In vitro electrophysiological evaluation in canine cardiac Purkinje fibres reported as percent change Vmax concentration range of 0.1-100 uM; Minimal (<IO%increase or a decrease in CT). It counts as functional. The following applies: Canis lupus familiaris; Purkinje fiber. In a few lines: as §4
For assay [23], the species on record is Canis familiaris. The assay is described as follows: In vitro electrophysiological evaluation in canine cardiac Purkinje fibres reported as percent change Vmax concentration range of 0.1-30 uM. The format is functional. The following applies: Canis lupus familiaris; Purkinje fiber. In outline:
as §4

The species entered for assay [24] is Canis familiaris. The assay is described as follows: In vitro electrophysiological evaluation in canine cardiac Purkinje fibres reported as percent change Vmax concentration range of 1-100 uM; Minimal (<IO%increase or a decrease in CT; Minimal (<IO%increase or a decrease in CT). The format is functional. The following applies: Canis lupus familiaris; Purkinje fiber. In outline: as §4

For assay [25], the species on record is Canis familiaris. The assay is described as follows: In vitro electrophysiological evaluation in canine cardiac ventricular muscle reported as % change for conduction time(CT) at 0.1-100 uM concentration range; Minimal (<IO%increase or a decrease in CT). It counts as functional, Canis lupus familiaris, Muscle tissue.
The species named for assay [26] is Canis familiaris. The assay is described as follows: In vitro electrophysiological evaluation in canine cardiac ventricular muscle reported as maximum % change for conduction time(CT) at 0.1-100 uM concentration range; Minimal (<IO%increase or a decrease in CT). The format is functional, Canis lupus familiaris, Muscle tissue. In a few lines:
as §1

The species entered for assay [27] is Canis familiaris. The assay is described as follows: In vitro electrophysiological evaluation in canine cardiac Purkinje fibres reported as maximum percent change Vmax concentration range of 1-100 uM; M = Minimal(<IO%increase or a decrease in CT). The format is functional. The following applies: Canis lupus familiaris; Purkinje fiber. In a few lines:
as §4

The species named for assay [28] is Canis familiaris. The assay is described as follows: In vitro electrophysiological evaluation in canine cardiac Purkinje fibres reported as maximum percent change Vmax concentration range of 0.1-30 uM. The following applies: Canis lupus familiaris; Purkinje fiber. It counts as functional. In outline:
as §4

For assay [29], the species on record is Canis familiaris. The assay is described as follows: In vitro electrophysiological activity in canine cardiac Purkinje fibres given as maximum % change for action potential duration at 0.1-100 uM concentration. The format is functional, Canis lupus familiaris, Purkinje fiber. In outline:
(§6)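 Canine cardiac Purkinje fibres, intracellular recording at 1 s basic cycle length, over cumulative concentration ranges. Compound 10 mM stock in deionized water diluted into Tyrode's. Each fibre used once as its own control. Value is the maximum % change from control in APD at 95% repolarization, with the concentration where it occurred; both values given if a biphasic response (>20% reversal) occurred.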

The species named for assay [30] is Canis familiaris. The assay is described as follows: In vitro electrophysiological evaluation in canine cardiac Purkinje fibres reported as % change for action potential duration at 0.1-30 uM concentration range. The format is functional, Canis lupus familiaris, Purkinje fiber. In a few lines: as §4
For assay [31], the species on record is Canis familiaris. Briefly: In vitro electrophysiological evaluation in canine cardiac Purkinje fibres reported as % change for action potential duration at 1-100 uM concentration range. It counts as functional, Canis lupus familiaris, Purkinje fiber. In outline: as §4
The species entered for assay [32] is Canis familiaris. The assay is described as follows: (§7) In vitro electrophysiological evaluation in canine cardiac Purkinje fibres reported as % change for action potential duration at 0.1-100 uM concentration range. It counts as functional, Canis lupus familiaris, Purkinje fiber. In a few lines: as §4
The species entered for assay [33] is Canis familiaris. The description is as §7. It counts as functional, Canis lupus familiaris, Purkinje fiber. In a few lines: as §4
This is another data set of the same source.

The species entered for assay [34] is Canis familiaris. Briefly: In vitro electrophysiological activity in canine cardiac Purkinje fibres given as maximum % change for action potential duration at 100 uM concentration. The format is functional, Canis lupus familiaris, Purkinje fiber. In outline:
as §6

The species entered for assay [35] is Canis familiaris. Briefly: In vitro electrophysiological activity in canine cardiac Purkinje fibres given as maximum % change for action potential duration at 10 uM concentration. It counts as functional, Canis lupus familiaris, Purkinje fiber. In a few lines: as §6
The species entered for assay [36] is Canis familiaris. The assay is described as follows: In vitro electrophysiological activity in canine cardiac Purkinje fibres given as maximum % change for action potential duration at 95% repolarization at 1 uM concentration. It counts as functional, Canis lupus familiaris, Purkinje fiber. In outline: as §6
For assay [37], the species on record is Canis familiaris. The assay is described as follows: In vitro electrophysiological activity in canine cardiac Purkinje fibres given as maximum % change for action potential duration t 100 uM concentration. The format is functional, Canis lupus familiaris, Purkinje fiber. In outline: as §6

Several values for one entry are separate records, joined by “and”; a condition that tells them apart may be missing. Equal entries are not always repeated.

Regarding `CCN(CC)CC(=O)Nc1c(C)cccc1C` [LIDOCAINE], in the assay with Canis familiaris [1], the Effective dose was 3 mg/kg. For the same compound, the FRP was 23% and 8% and 18% in the assay listed under Canis familiaris [2]; 6% and 4% and 2% in the assay listed under Canis familiaris [3]. Besides, the CT in the assay listed under Canis familiaris [4] and in the assay filed under Canis familiaris [6] was less than 10% in each case. In addition, the Vmax in the assay listed under Canis familiaris [5] is -10%; in the assay filed under Canis familiaris [7] it was less than 10%; in the assay listed under Canis familiaris [8] it was less than 10%; in the assay listed under Canis familiaris [9], -42%; in the assay filed under Canis familiaris [10], -11%; in the assay filed under Canis familiaris [11] it was less than 10%. In addition, in the assay filed under Canis familiaris [12], the Vmax is less than 10%. In addition, the APD95 in the assay filed under Canis familiaris [13] is on record as -48%; in the assay listed under Canis familiaris [14], -43%; in the assay filed under Canis familiaris [15] it was -30%; in the assay filed under Canis familiaris [16] it was -23%; in the assay listed under Canis familiaris [17], -43%; in the assay listed under Canis familiaris [18] it was -33%.

`Cl.Clc1ccc(CCCC2CC3CCN2CC3)cc1` (configuration not stated): the FRP in the assay listed under Canis familiaris [19] and in the assay listed under Canis familiaris [20] was 25% each time. In addition, the Vmax in the assay filed under Canis familiaris [21] was -10%; in the assay listed under Canis familiaris [22], -13% and < 10%; in the assay filed under Canis familiaris [23], -23%; in the assay listed under Canis familiaris [24], less than 10%; in the assay listed under Canis familiaris [27], less than 10%; in the assay listed under Canis familiaris [28] it was less than 10%. The CT in the assay listed under Canis familiaris [25] and in the assay filed under Canis familiaris [26] was less than 10% each time. For the same compound, the APD95 in the assay listed under Canis familiaris [29] is 13%; in the assay listed under Canis familiaris [30], 30%; in the assay listed under Canis familiaris [31], -20%; in the assay filed under Canis familiaris [32] it was 21% and 12%; in the assay listed under Canis familiaris [33] it was 2%; in the assay filed under Canis familiaris [34], 21%. In addition, the APD95 was 30% and 12% in the assay listed under Canis familiaris [35]; 40% in the assay listed under Canis familiaris [36]; -20% in the assay listed under Canis familiaris [37].

The values are drawn from ChEMBL document CHEMBL1123566, “Synthesis and cardiac electrophysiological activity of 2- and 3-[(substituted phenyl)alkyl]quinuclidines. Structure-activity relationships” (1987).
